Measured values: ChEMBL document CHEMBL1129585, “Synthesis and biological activity of conformationally restricted analogs of milnacipran: (1S,2R)-1-phenyl-2-[(S)-1-aminopropyl]-N,N-diethylcyclopropanecarboxami de, an efficient noncompetitive N-methyl-D-aspartic acid receptor antagonist” (J Med Chem, 1996)

Assays:
[1] = target: Sodium-dependent serotonin transporter (Rattus norvegicus, UniProt P31652); assay: Inhibition of [3H]-paroxetine binding on serotonin transporter of rat cerebral cortical synaptic membrane
How it was run: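 Rat cerebral cortical synaptic membranes incubated with test agent at various concentrations, [³H]paroxetine 2 nM, in 50 mM Tris-HCl pH 7.4 with 120 mM NaCl and 5 mM KCl, 20 °C for 45 min. Stopped by rapid filtration on polyethylenimine-presoaked glass-fiber filters, washed with cold Tris-HCl. Bound radioactivity counted. Result given as Ki.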

[2] = target: Glutamate receptor ionotropic, NMDA 2C (Rattus norvegicus) (UniProt Q00961); assay: (§1) Percentage inhibition of N-methyl-D-aspartic acid (NMDA) receptor produced by oocytes; assay type: functional, cell-based; details: Xenopus laevis; Oocyte; concentration not given here
How it was run: (§2)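 Xenopus oocytes injected with whole-brain mRNA from 10-day-old Wistar rats (guanidine/CsCl extraction), then two-electrode voltage-clamped with 3 M KCl-filled electrodes. Currents evoked by 30 µM NMDA plus 10 µM Gly with test agent present at different concentrations. Block of the NMDA response recorded as percent inhibition or IC50.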

[3] = target: Glutamate NMDA receptor; assay: Inhibition of [3H]-MK-801 binding to NMDA receptor from rat cerebral cortical synaptic membrane
[4] = target: Glutamate receptor ionotropic, NMDA 2C (Rattus norvegicus, UniProt Q00961); assay: Concentration required to inhibit of N-methyl-D-aspartic acid (NMDA) receptor produced by oocytes; assay type: functional, cell-based, Oocyte
How it was run: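 Xenopus oocytes were injected with whole-brain mRNA from 10-day-old Wistar rats, extracted by the guanidine/CsCl method. They were two-electrode voltage-clamped with electrodes filled with 3 M KCl. Currents were evoked by 30 µM NMDA plus 10 µM Gly in the presence of test compound at different concentrations. The read-out was block of the NMDA response, given as IC50 or percent inhibition.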

[5] = organism: Rattus norvegicus; assay: Ratio of 5 HT inhibition to NMDA receptor binding
[6] = target: Glutamate receptor ionotropic, NMDA 2C (Rattus norvegicus) (UniProt Q00961); assay: as §1; assay type: cell-based; details: Xenopus laevis; Oocyte; concentration not given here; how it was run: as §2

Sequence of Glutamate receptor ionotropic, NMDA 2C (Q00961 whole entry): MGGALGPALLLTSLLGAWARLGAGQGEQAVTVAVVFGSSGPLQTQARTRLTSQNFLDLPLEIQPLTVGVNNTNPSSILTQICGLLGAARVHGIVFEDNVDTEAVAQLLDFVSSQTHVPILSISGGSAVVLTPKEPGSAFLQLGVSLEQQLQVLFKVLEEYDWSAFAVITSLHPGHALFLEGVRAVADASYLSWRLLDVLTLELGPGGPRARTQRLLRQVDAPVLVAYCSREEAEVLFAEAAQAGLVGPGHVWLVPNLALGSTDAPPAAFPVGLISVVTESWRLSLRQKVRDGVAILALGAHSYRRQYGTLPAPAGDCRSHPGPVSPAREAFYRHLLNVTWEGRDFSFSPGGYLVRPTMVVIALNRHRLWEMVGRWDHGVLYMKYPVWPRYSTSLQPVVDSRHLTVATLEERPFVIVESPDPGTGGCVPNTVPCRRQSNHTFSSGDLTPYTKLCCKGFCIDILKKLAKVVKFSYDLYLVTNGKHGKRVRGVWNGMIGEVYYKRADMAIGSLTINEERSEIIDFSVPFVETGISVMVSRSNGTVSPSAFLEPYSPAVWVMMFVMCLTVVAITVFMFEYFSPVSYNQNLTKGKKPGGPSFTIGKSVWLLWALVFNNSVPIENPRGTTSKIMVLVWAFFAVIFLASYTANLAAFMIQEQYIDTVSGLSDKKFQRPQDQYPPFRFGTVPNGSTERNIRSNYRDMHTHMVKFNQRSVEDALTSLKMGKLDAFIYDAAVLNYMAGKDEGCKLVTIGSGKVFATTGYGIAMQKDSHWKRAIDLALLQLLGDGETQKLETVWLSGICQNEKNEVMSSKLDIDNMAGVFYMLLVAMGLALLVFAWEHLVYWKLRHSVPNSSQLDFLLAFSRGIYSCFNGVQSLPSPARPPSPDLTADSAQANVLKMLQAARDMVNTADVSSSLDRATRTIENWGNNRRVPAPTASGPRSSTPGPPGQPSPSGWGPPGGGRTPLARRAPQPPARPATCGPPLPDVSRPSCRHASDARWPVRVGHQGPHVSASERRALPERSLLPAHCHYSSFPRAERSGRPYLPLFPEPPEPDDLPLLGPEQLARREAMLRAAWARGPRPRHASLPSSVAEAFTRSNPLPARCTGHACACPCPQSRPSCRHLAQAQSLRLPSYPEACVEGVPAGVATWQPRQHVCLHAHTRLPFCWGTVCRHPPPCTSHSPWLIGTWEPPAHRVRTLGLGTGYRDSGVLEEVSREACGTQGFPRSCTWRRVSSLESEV
Sequence of Sodium-dependent serotonin transporter (P31652 whole entry): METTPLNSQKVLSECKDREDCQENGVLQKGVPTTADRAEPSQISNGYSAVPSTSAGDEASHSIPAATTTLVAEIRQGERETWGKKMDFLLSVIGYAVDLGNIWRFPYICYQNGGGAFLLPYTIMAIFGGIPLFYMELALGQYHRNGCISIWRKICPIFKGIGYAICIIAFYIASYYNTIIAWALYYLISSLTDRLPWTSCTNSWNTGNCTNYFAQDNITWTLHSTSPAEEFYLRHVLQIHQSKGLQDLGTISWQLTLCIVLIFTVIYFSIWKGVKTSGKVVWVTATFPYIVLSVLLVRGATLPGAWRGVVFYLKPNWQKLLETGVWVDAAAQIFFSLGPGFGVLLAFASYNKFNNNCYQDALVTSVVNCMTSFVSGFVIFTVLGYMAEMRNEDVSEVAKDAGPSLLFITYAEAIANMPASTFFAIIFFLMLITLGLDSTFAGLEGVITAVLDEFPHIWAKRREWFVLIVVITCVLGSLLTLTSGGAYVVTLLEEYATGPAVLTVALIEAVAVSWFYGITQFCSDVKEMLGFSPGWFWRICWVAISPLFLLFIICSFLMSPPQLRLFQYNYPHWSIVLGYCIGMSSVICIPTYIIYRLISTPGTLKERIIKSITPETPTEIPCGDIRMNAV
Sequence of Glutamate receptor ionotropic, NMDA 2C (Rattus norvegicus) (Q00961 20-1237 limits assumed): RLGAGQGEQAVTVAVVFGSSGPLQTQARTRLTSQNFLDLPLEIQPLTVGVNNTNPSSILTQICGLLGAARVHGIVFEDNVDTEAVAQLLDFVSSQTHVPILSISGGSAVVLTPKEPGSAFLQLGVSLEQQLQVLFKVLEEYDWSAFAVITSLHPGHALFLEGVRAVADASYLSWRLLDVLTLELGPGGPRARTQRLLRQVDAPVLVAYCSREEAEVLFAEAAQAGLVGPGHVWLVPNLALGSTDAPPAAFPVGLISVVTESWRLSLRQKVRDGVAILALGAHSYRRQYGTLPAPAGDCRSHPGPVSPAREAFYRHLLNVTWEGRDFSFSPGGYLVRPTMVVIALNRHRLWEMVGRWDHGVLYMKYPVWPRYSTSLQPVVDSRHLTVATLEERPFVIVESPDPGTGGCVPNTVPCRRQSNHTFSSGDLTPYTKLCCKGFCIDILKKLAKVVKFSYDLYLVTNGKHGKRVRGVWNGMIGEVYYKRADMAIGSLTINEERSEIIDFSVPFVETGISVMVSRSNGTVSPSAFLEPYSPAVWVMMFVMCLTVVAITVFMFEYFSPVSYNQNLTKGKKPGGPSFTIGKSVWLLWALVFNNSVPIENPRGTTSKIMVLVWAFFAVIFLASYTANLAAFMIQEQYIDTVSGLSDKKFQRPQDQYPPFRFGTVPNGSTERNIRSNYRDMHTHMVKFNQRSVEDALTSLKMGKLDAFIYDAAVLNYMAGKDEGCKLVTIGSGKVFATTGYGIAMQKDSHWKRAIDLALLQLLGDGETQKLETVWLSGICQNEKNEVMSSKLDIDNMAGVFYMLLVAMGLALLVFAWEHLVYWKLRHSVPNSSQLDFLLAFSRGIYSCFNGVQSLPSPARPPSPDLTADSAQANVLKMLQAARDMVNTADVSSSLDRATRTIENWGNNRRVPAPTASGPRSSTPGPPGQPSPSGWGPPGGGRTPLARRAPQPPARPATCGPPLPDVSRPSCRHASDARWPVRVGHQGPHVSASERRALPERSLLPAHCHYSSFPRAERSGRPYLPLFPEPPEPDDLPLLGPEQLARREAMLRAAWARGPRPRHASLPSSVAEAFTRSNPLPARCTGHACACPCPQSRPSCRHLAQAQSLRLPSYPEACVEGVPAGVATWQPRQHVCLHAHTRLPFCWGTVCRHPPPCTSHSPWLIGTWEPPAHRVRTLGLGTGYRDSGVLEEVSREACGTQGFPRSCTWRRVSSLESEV

Row | SMILES | Ki [1] [nM] | IC50 [3] [nM] | other results
1 | CCN(CC)C(=O)[C@@]1(c2ccccc2)C[C@H]1CN [LEVOMILNACIPRAN] | 8.5 |  | inhibition [2]: 53%
2 | CCN(CC)C(=O)[C@@]1(c2ccccc2)C[C@H]1C(C)N (stereo in doubt; 2a) | 14 | 350 | IC50 [4]: 2300 nM
3 | CCN(CC)C(=O)[C@@]1(c2ccccc2)C[C@H]1C(N)c1ccccc1 (some centres not stated) | > 100000 | 17000 | Selectivity index [5]: > 5.9
4 | c1ccc(C2(N3CCCCC3)CCCCC2)cc1 [PHENCYCLIDINE] |  | 9.8 | 
5 | CCN(CC)C(=O)[C@]1(c2ccccc2)C[C@@H]1C(C)N (stereo in doubt; form 1) | > 100000 |  | 
6 | CNC1(c2ccccc2Cl)CCCCC1=O (configuration not stated) [KETAMINE] |  | 610 | 
7 | CCN(CC)C(=O)[C@@]1(c2ccccc2)C[C@H]1C(N)CC(C)C (some centres not stated) | > 100000 | 4200 | Selectivity index [5]: > 24
8 | CCCC(N)[C@@H]1C[C@@]1(C(=O)N(CC)CC)c1ccccc1 (some centres not stated) | 37000 | 1000 | Selectivity index [5]: 37
9 | CCC(N)[C@@H]1C[C@@]1(C(=O)N(CC)CC)c1ccccc1 (stereo in doubt; 3b) | > 100000 |  | 
10 | C[C@]12N[C@H](Cc3ccccc31)c1ccccc12 |  |  | inhibition [6]: 98%
11 | CCN(CC)C(=O)[C@]1(c2ccccc2)C[C@@H]1C(C)N (stereo in doubt; form 2) | 170 | 19000 | 
12 | CCC(N)[C@@H]1C[C@@]1(C(=O)N(CC)CC)c1ccccc1 (stereo in doubt; 2b) | 24000 | 200 | IC50 [4]: 2200 nM
13 | CCN(CC)C(=O)[C@@]1(c2ccccc2)C[C@H]1C(C)N (stereo in doubt; 3a) | 2400 | 6500 | 
14 | CCC(N)[C@H]1C[C@]1(C(=O)N(CC)CC)c1ccccc1 (stereo in doubt; form 1) | > 100000 |  | IC50 [4]: 39000 nM
15 | C=CC(N)[C@@H]1C[C@@]1(C(=O)N(CC)CC)c1ccccc1 (some centres not stated) | 23 | 160 | Selectivity index [5]: 0.14
16 | CCC(N)[C@H]1C[C@]1(C(=O)N(CC)CC)c1ccccc1 (stereo in doubt; form 2) | > 100000 |  | 
